Data published in ChEMBL document CHEMBL1154977, “Antiproliferative activity of novel benzo[b][1,6]naphthyridines in human solid tumor cell lines” (Bioorg Med Chem Lett, 2010).

Key:
WiDr = test: Growth inhibition of human WiDr cells after 48 hrs by sulforhodamine B assay; format: functional
Method in brief: (§1)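 Human solid tumor cells were exposed to drug for 48 h. Growth was measured by sulforhodamine B staining, and results were expressed as GI₅₀ (50% growth inhibition).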

Ishikawa = test: Growth inhibition of human Ishikawa cells after 48 hrs by sulforhodamine B assay; format: functional; method in brief: as §1
HeLa = test: Growth inhibition of human HeLa cells after 48 hrs by sulforhodamine B assay; format: functional; method in brief: as §1
SW1573 = test: Growth inhibition of human SW1573 cells after 48 hrs by sulforhodamine B assay; format: functional; conditions: SW1573, 48 h; method in brief: as §1
T47D = test: Growth inhibition of human T47D cells after 48 hrs by sulforhodamine B assay; format: functional; method in brief: as §1
Staphylococcus aureus [1] = test: Antibacterial activity against Staphylococcus aureus ATCC 29213 after 24 hrs by broth microdilution method; format: functional, organism-based; conditions: ATCC 29213, 24 h
Method in brief: (§2)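 Bacteria grown on nutrient agar at 35–37 °C for 24 h, then suspended in normal saline to approximately 5.0 × 10⁵ cfu mL⁻¹, matched to 0.5 McFarland. Broth microdilution in Mueller Hinton broth with growth and sterility controls. Incubated at 35–37 °C in a moist dark chamber, shaken, and optical density read at 630 nm after 24 h.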

Nakaseomyces glabratus = test: Antifungal activity against Candida glabrata ATCC 90030 after 48 hrs by broth microdilution method; format: functional, organism-based; conditions: ATCC 90030, 48 h
Method in brief: (§3)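 Candida strains were grown on nutrient agar at 35–37 °C for 24 h and suspended in normal saline at 1.0–5.0 × 10³ cfu mL⁻¹, matched to a 0.5 McFarland standard. Broth microdilution was run in RPMI 1640 buffered with MOPS, with growth and sterility controls. Plates were incubated at 35–37 °C in a moist dark chamber, shaken, and read for optical density at 490 nm after 48 h.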

Klebsiella oxytoca = test: Antibacterial activity against Klebsiella oxytoca ATCC 700324 after 24 hrs by broth microdilution method; format: functional, organism-based; conditions: ATCC 700324, 24 h
Escherichia coli [2] = test: Antibacterial activity against Escherichia coli ATCC 35218 after 24 hrs by broth microdilution method; format: functional, organism-based; conditions: ATCC 35218, 24 h
Method in brief: (§4)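 Bacteria were grown on nutrient agar at 35–37 °C for 24 h and suspended in normal saline at about 5.0 × 10⁵ cfu mL⁻¹, matched to a 0.5 McFarland standard. Broth microdilution was run in Mueller Hinton broth with growth and sterility controls. Plates were incubated at 35–37 °C in a moist dark chamber, shaken, and read for optical density at 630 nm after 24 h.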

Staphylococcus aureus [3] = test: Antibacterial activity against Staphylococcus aureus NRS 107 after 24 hrs by broth microdilution method; format: functional, organism-based; conditions: NRS 107, 24 h; method in brief: as §2
Klebsiella pneumoniae = test: Antibacterial activity against Klebsiella pneumoniae ATCC 700603 after 24 hrs by broth microdilution method; format: functional, organism-based; conditions: ATCC 700603, 24 h; method in brief: as §4
Enterococcus faecalis = test: Antibacterial activity against Enterococcus faecalis ATCC 29212 after 24 hrs by broth microdilution method; format: functional, organism-based; conditions: ATCC 29212, 24 h; method in brief: as §4
Nakaseomyces nivariensis = test: Antifungal activity against Candida nivariensis 5937-63 after 48 hrs by broth microdilution method; format: functional, organism-based; conditions: 5937-63, 48 h; method in brief: as §3
Staphylococcus aureus [4] = test: Antibacterial activity against epidemic methicillin-resistant Staphylococcus aureus 16 after 24 hrs by broth microdilution method; format: functional, organism-based; conditions: Staphylococcus aureus, 16, 24 h; method in brief: as §2
Pseudomonas aeruginosa = test: Antibacterial activity against Pseudomonas aeruginosa ATCC 27853 after 24 hrs by broth microdilution method; format: functional, organism-based; conditions: ATCC 27853, 24 h; method in brief: as §4
Pichia kudriavzevii = test: Antifungal activity against Candida krusei ATCC 6258 after 48 hrs by broth microdilution method; format: functional, organism-based; conditions: ATCC 6258, 48 h; method in brief: as §3
Candida parapsilosis = test: Antifungal activity against Candida parapsilosis ATCC 22019 after 48 hrs by broth microdilution method; format: functional, organism-based; conditions: Lodderomyces parapsilosis, ATCC 22019, 48 h; method in brief: as §3
Staphylococcus aureus [5] = test: Antibacterial activity against Staphylococcus aureus ATCC 25923 after 24 hrs by broth microdilution method; format: functional, organism-based; conditions: ATCC 25923, 24 h; method in brief: as §2
Escherichia coli [6] = test: Antibacterial activity against Escherichia coli ATCC 25922 after 24 hrs by broth microdilution method; format: functional, organism-based; conditions: ATCC 25922, 24 h; method in brief: as §4
Candida albicans = test: Antifungal activity against Candida albicans ATCC 90028 after 48 hrs by broth microdilution method; format: functional, organism-based; conditions: ATCC 90028, 48 h; method in brief: as §3

GI50 (HeLa) [µM] | GI50 (SW1573) [µM] | GI50 (T47D) [µM] | Compound | GI50 (WiDr) [µM] | GI50 (Ishikawa) [µM] | IC50 (Staphylococcus aureus [1]) [µM] | IC50 (Nakaseomyces glabratus) [µM] | IC50 (Klebsiella oxytoca) [µM] | IC50 (Escherichia coli [2]) [µM] | IC50 (Staphylococcus aureus [3]) [µM] | IC50 (Klebsiella pneumoniae) [µM] | IC50 (Enterococcus faecalis) [µM] | IC50 (Nakaseomyces nivariensis) [µM] | IC50 (Staphylococcus aureus [4]) [µM] | IC50 (Pseudomonas aeruginosa) [µM] | IC50 (Pichia kudriavzevii) [µM] | IC50 (Candida parapsilosis) [µM] | IC50 (Staphylococcus aureus [5]) [µM] | IC50 (Escherichia coli [6]) [µM] | IC50 (Candida albicans) [µM]
6.5 | 31 | 26 | ClC(Cl)(Cl)C1c2cc3ccccc3nc2C=C(c2ccccc2)N1CCN1CCOCC1 (stereo not given) | 20 | 17 | – | – | – | – | – | – | – | – | – | – | – | – | – | – | –
38 | 5.5 | 60 | ClC(Cl)(Cl)C1c2cc3ccccc3nc2C=C(c2ccccc2)N1CCc1ccccc1 (stereo not given) | 57 | 25 | – | – | – | – | – | – | – | – | – | – | – | – | – | – | –
5.6 | 4.3 | 54 | CCOc1ccc(CCN2C(c3ccccc3)=Cc3nc4ccccc4cc3C2C(Cl)(Cl)Cl)cc1OCC (stereo not given) | 37 | 4.1 | – | – | – | – | – | – | – | – | – | – | – | – | – | – | –
32 | 46 | 48 | C=CCN1C(c2ccccc2)=Cc2nc3ccccc3cc2C1C(Cl)(Cl)Cl (stereo not given) | 42 | 31 | – | – | – | – | – | – | – | – | – | – | – | – | – | – | –
6.1 | 6.5 | 15 | CCCCN1C(c2ccccc2)=Cc2nc3ccccc3cc2C1C(Cl)(Cl)Cl (stereo not given) | 16 | 3.1 | – | – | – | – | – | – | – | – | – | – | – | – | – | – | –
27 | 5.1 | 71 | ClC(Cl)(Cl)C1c2cc3ccccc3nc2C=C(c2ccccc2)N1Cc1ccccc1 (stereo not given) | 46 | 15 | – | – | – | – | – | – | – | – | – | – | – | – | – | – | –

Compound | GI50 (HeLa) [µM] | GI50 (SW1573) [µM] | GI50 (T47D) [µM] | GI50 (WiDr) [µM] | GI50 (Ishikawa) [µM] | IC50 (Staphylococcus aureus [1]) [µM] | IC50 (Nakaseomyces glabratus) [µM] | IC50 (Klebsiella oxytoca) [µM] | IC50 (Escherichia coli [2]) [µM] | IC50 (Staphylococcus aureus [3]) [µM] | IC50 (Klebsiella pneumoniae) [µM] | IC50 (Enterococcus faecalis) [µM] | IC50 (Nakaseomyces nivariensis) [µM] | IC50 (Staphylococcus aureus [4]) [µM] | IC50 (Pseudomonas aeruginosa) [µM] | IC50 (Pichia kudriavzevii) [µM] | IC50 (Candida parapsilosis) [µM] | IC50 (Staphylococcus aureus [5]) [µM] | IC50 (Escherichia coli [6]) [µM] | IC50 (Candida albicans) [µM]
COC1OC(c2ccccc2)=Cc2nc3ccccc3cc21 (stereo not given) | > 100 | > 100 | > 100 | > 100 | > 100 | 29 | > 100 | > 100 | > 100 | > 100 | > 100 | > 100 | > 100 | > 100 | > 100 | > 100 | > 100 | > 100 | > 100 | > 100
CCOC1OC(c2ccccc2)=Cc2nc3ccccc3cc21 (stereo not given) | > 100 | > 100 | > 100 | > 100 | > 100 | 23 | 18 | 63 | 27 | 24 | 56 | 25 | 16 | 17 | 22 | 4.5 | 20 | 20 | 20 | 20
